SMILES strings stand for the structures. Converted amounts (≈) assume the structure as drawn. The source made the active and inactive calls. The rule behind the calls is not given here.

Holding throughout (format): functional
The subject of test [1] is Klebsiella pneumoniae. The test can be described thus: Antibacterial activity against Klebsiella pneumoniae ATCC 33495 after 18 hrs by agar dilution technique. An outline of the steps: (§1)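 Agar dilution per CLSI; compounds dissolved in DMSO; plates incubated at 37 °C for 18 h; MIC taken as lowest compound concentration spot with no growth. Standard ATCC strains.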
(In general: Agar dilution tests growth on a series of plates holding different concentrations.)

The subject of test [2] is Escherichia coli. The test is described as follows: Antibacterial activity against Escherichia coli ATCC 25922 after 18 hrs by agar dilution technique. An outline of the steps: as §1
The subject of test [3] is Staphylococcus aureus. The test is described as follows: Antibacterial activity against Staphylococcus aureus ATCC 25923 after 18 hrs by agar dilution technique. The method in brief:
as §1

Test [4] deals with Streptococcus agalactiae. The test can be described thus: Antibacterial activity against Streptococcus agalactiae […] after 18 hrs by agar dilution technique. The method in brief: as §1
For test [5], the system named is Enterococcus faecalis. The test is described as follows: Antibacterial activity against Enterococcus faecalis ATCC 29212 after 18 hrs by agar dilution technique. The method in brief: as §1
Test [6] concerns Candida albicans. The test is described as follows: Antifungal activity against Candida albicans ATCC 20260 after 18 hrs by agar dilution technique. The method in brief:
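Agar dilution per CLSI with compounds dissolved in DMSO and spotted onto agar against ATCC standard strains. Plates were incubated at 37 °C for 18 h.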

For test [7], the system named is Proteus vulgaris. The test can be described thus: Antibacterial activity against Proteus vulgaris ATCC 13315 after 18 hrs by agar dilution technique. The method in brief:
as §1

What is called MIC is the least concentration at which growth counts as inhibited. `O=C1C2(CCC13C(c1ccc(F)cc1)C(c1ccccc1)=NN3c1ccccc1)C(c1ccc(F)cc1)C(c1ccccc1)=NN2c1ccccc1` (centres undefined): the minimum inhibitory concentration (MIC) in test [1] (ATCC 33495, 18 h) worked out at 10 µg/mL (≈ 14.6 µM); in test [2] (ATCC 25922, 18 h), 5 µg/mL (≈ 7.3 µM); in test [3] (ATCC 25923, 18 h) it was 5 µg/mL (≈ 7.3 µM); in test [4], 10 µg/mL (≈ 14.6 µM); in test [5] (ATCC 29212, 18 h), 10 µg/mL (≈ 14.6 µM); in test [7] (ATCC 13315, 18 h) it was 10 µg/mL (≈ 14.6 µM). Moreover, the MIC result in test [6] was “inactive”.

In the case of `Cc1ccc(N2N=C(c3ccccc3)C(c3ccc(F)cc3)C23CCC2(C3=O)C(c3ccc(F)cc3)C(c3ccccc3)=NN2c2ccc(C)cc2)cc1` (centres undefined), the MIC was determined as 10 µg/mL (≈ 14 µM) in test [1] (ATCC 33495, 18 h); 10 µg/mL (≈ 14 µM) in test [2] (ATCC 25922, 18 h); 10 µg/mL (≈ 14 µM) in test [3] (ATCC 25923, 18 h); 2.5 µg/mL (≈ 3.51 µM) in test [4]; 10 µg/mL (≈ 14 µM) in test [5] (ATCC 29212, 18 h); 10 µg/mL (≈ 14 µM) in test [7] (ATCC 13315, 18 h). In test [6], the MIC entry was “inactive”.

Take `O=C(O)c1cn(C2CC2)c2cc(N3CCNCC3)c(F)cc2c1=O` [CIPROFLOXACIN]: the MIC in test [1] (ATCC 33495, 18 h) came to 1.3 µg/mL (≈ 3.92 µM); in test [2] (ATCC 25922, 18 h), 0.3 µg/mL (≈ 0.905 µM); in test [3] (ATCC 25923, 18 h) it was 0.3 µg/mL (≈ 0.905 µM); in test [4], 0.6 µg/mL (≈ 1.81 µM); in test [5] (ATCC 29212, 18 h), 0.3 µg/mL (≈ 0.905 µM); in test [7] (ATCC 13315, 18 h), 0.3 µg/mL (≈ 0.905 µM). The MIC result in test [6] was “inactive”.

Regarding `Cc1ccc(N2N=C(c3ccccc3)[C@@H](c3ccccc3)[C@@]23CC/C(=C\c2ccccc2)C3=O)cc1`, the minimum inhibitory concentration (MIC) in test [1] (ATCC 33495, 18 h) turned out to be 2.5 µg/mL (≈ 5.34 µM); in test [2] (ATCC 25922, 18 h), 5 µg/mL (≈ 10.7 µM); in test [3] (ATCC 25923, 18 h), 0.6 µg/mL (≈ 1.28 µM); in test [4], 1.3 µg/mL (≈ 2.77 µM); in test [5] (ATCC 29212, 18 h) it was 1.3 µg/mL (≈ 2.77 µM); in test [7] (ATCC 13315, 18 h), 5 µg/mL (≈ 10.7 µM). Further, the MIC result in test [6] was “inactive”.

Consider `O=C1/C(=C/c2ccccc2)CC[C@@]12[C@H](c1ccccc1)C(c1ccccc1)=NN2c1ccccc1`, for which the minimum inhibitory concentration (MIC) turned out to be 2.5 µg/mL (≈ 5.5 µM) in test [1] (ATCC 33495, 18 h); 5 µg/mL (≈ 11 µM) in test [2] (ATCC 25922, 18 h); 5 µg/mL (≈ 11 µM) in test [3] (ATCC 25923, 18 h); 2.5 µg/mL (≈ 5.5 µM) in test [4]; 2.5 µg/mL (≈ 5.5 µM) in test [5] (ATCC 29212, 18 h); 2.5 µg/mL (≈ 5.5 µM) in test [7] (ATCC 13315, 18 h). In test [6], the MIC entry is “inactive”.

Consider `Cc1ccc(/C=C2\CC[C@]3(C2=O)[C@H](c2ccc(C)cc2)C(c2ccccc2)=NN3c2ccccc2)cc1`, for which the MIC stood at 1.3 µg/mL (≈ 2.69 µM) in test [1] (ATCC 33495, 18 h); 0.6 µg/mL (≈ 1.24 µM) in test [2] (ATCC 25922, 18 h); 2.5 µg/mL (≈ 5.18 µM) in test [3] (ATCC 25923, 18 h); 5 µg/mL (≈ 10.4 µM) in test [4]; 5 µg/mL (≈ 10.4 µM) in test [5] (ATCC 29212, 18 h); 1.3 µg/mL (≈ 2.69 µM) in test [7] (ATCC 13315, 18 h). The MIC result in test [6] is “inactive”.

With `C[C@@H]1[C@H](O)[C@@H](C)/C=C/C=C/C=C/C=C/C=C/C=C/C=C/[C@H](O[C@@H]2O[C@H](C)[C@@H](O)[C@H](N)[C@@H]2O)C[C@@H]2O[C@](O)(C[C@@H](O)C[C@@H](O)[C@H](O)CC[C@@H](O)C[C@@H](O)CC(=O)O[C@H]1C)C[C@H](O)[C@H]2C(=O)O` [AMPHOTERICIN B], the MIC entry in test [1], in test [2], in test [3], in test [4], in test [5] and in test [7] was “inactive” in each case. Further, in test [6] (ATCC 20260, 18 h), the MIC amounted to 4 µg/mL (≈ 4.33 µM).

In the case of `O=C1/C(=C/c2ccc(F)cc2)CC[C@@]12[C@H](c1ccc(F)cc1)C(c1ccccc1)=NN2c1ccccc1`, the MIC worked out at 2.5 µg/mL (≈ 5.1 µM) in test [1] (ATCC 33495, 18 h); 10 µg/mL (≈ 20.4 µM) in test [2] (ATCC 25922, 18 h); 10 µg/mL (≈ 20.4 µM) in test [3] (ATCC 25923, 18 h); 5 µg/mL (≈ 10.2 µM) in test [4]; 5 µg/mL (≈ 10.2 µM) in test [5] (ATCC 29212, 18 h); 5 µg/mL (≈ 10.2 µM) in test [7] (ATCC 13315, 18 h). For the same molecule, the MIC result in test [6] was “inactive”.

In the case of `O=C1C2(CCC13C(c1ccc(Cl)cc1)C(c1ccccc1)=NN3c1ccccc1)C(c1ccc(Cl)cc1)C(c1ccccc1)=NN2c1ccccc1` (centres undefined), the minimum inhibitory concentration (MIC) worked out at 10 µg/mL (≈ 13.9 µM) in test [1] (ATCC 33495, 18 h); 10 µg/mL (≈ 13.9 µM) in test [2] (ATCC 25922, 18 h); 10 µg/mL (≈ 13.9 µM) in test [3] (ATCC 25923, 18 h); 10 µg/mL (≈ 13.9 µM) in test [4]; 10 µg/mL (≈ 13.9 µM) in test [5] (ATCC 29212, 18 h); 10 µg/mL (≈ 13.9 µM) in test [7] (ATCC 13315, 18 h). Moreover, the MIC entry in test [6] is “inactive”.

As for `Cc1ccc(N2N=C(c3ccccc3)C(c3ccc(Cl)cc3)C23CCC2(C3=O)C(c3ccc(Cl)cc3)C(c3ccccc3)=NN2c2ccc(C)cc2)cc1` (centres undefined), the MIC in test [1] (ATCC 33495, 18 h) turned out to be 5 µg/mL (≈ 6.7 µM); in test [2] (ATCC 25922, 18 h), 10 µg/mL (≈ 13.4 µM); in test [3] (ATCC 25923, 18 h), 10 µg/mL (≈ 13.4 µM); in test [4] it was 10 µg/mL (≈ 13.4 µM); in test [5] (ATCC 29212, 18 h), 10 µg/mL (≈ 13.4 µM); in test [7] (ATCC 13315, 18 h), 10 µg/mL (≈ 13.4 µM). Moreover, in test [6], the MIC result is “inactive”.

As to `Cc1ccc(N2N=C(c3ccccc3)C(c3ccccc3)C23CCC2(C3=O)C(c3ccccc3)C(c3ccccc3)=NN2c2ccc(C)cc2)cc1` (centres undefined), the minimum inhibitory concentration (MIC) in test [1] (ATCC 33495, 18 h) came to 5 µg/mL (≈ 7.39 µM); in test [2] (ATCC 25922, 18 h), 10 µg/mL (≈ 14.8 µM); in test [3] (ATCC 25923, 18 h) it was 2.5 µg/mL (≈ 3.69 µM); in test [4] it was 2.5 µg/mL (≈ 3.69 µM); in test [5] (ATCC 29212, 18 h) it was 5 µg/mL (≈ 7.39 µM); in test [7] (ATCC 13315, 18 h) it was 5 µg/mL (≈ 7.39 µM). Moreover, the MIC entry in test [6] is “inactive”.

Consider `O=C1C2(CCC13C(c1ccccc1)C(c1ccccc1)=NN3c1ccccc1)C(c1ccccc1)C(c1ccccc1)=NN2c1ccccc1` (centres undefined), for which the minimum inhibitory concentration (MIC) in test [1] (ATCC 33495, 18 h) came out at 10 µg/mL (≈ 15.4 µM); in test [2] (ATCC 25922, 18 h), 10 µg/mL (≈ 15.4 µM); in test [3] (ATCC 25923, 18 h) it was 1.3 µg/mL (≈ 2 µM); in test [4], 2.5 µg/mL (≈ 3.85 µM); in test [5] (ATCC 29212, 18 h), 2.5 µg/mL (≈ 3.85 µM); in test [7] (ATCC 13315, 18 h), 10 µg/mL (≈ 15.4 µM). For the same molecule, the MIC entry in test [6] is “inactive”.

The record behind these values is ChEMBL document CHEMBL1158387, “Regioselective synthetic approaches towards 1,2,8,9-tetraazadispiro[4.1.4.2]trideca-2,9-dien-6-ones of potential antimicrobial properties” (2009).
